Results as given in ChEMBL document CHEMBL4330094, “Potent Metabolic Sialylation Inhibitors Based on C-5-Modified Fluorinated Sialic Acids” (J Med Chem, 2019).
pEC50: −log10 of the molar value. Activity calls are given as the source filed them. No cut-off for these calls is given here.

What was measured:
[1] = Inhibition of sialyltransferase in mouse EL4 cells assessed as decrease in lectin binding after 3 days by biotinylated MAL2 lectin and streptavidin-PE based flow cytometry; format: cell-based
In short: (§1)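 Each cell line was incubated 3 days with increasing compound concentrations or equivalent DMSO. Cells were stained with biotinylated MALII (5 µg/ml) in carbo-free blocking buffer with 1 mM CaCl/MgCl for 45-60 min at 4 °C, washed in PBS/1% BSA/0.02% azide, then stained with streptavidin-PE for 20 min at 4 °C. For flow cytometry, MFI was normalized to control as % lectin binding.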

B16-F10 [2] = assay: Effect on total cell surface glycosylation in mouse B16F10 cells assessed as inhibition of biotinylated AAL-lectin binding at 102.4 uM after 3 days by flow cytometry; format: cell-based; conditions: b16-f10, 72 h
In short: (§2)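 B16-F10 cells were exposed 3 days to 102.4 µM compound or DMSO. Staining used biotinylated lectins (AAL 5, PNA 5, GSL-I 1, LCA 1, PHA-L 1, PSA 1, SJA 1, WGA 1 µg/ml) in carbo-free blocking buffer with 1 mM CaCl and 1 mM MgCl for 45-60 min at 4 °C, then streptavidin-PE for 20 min at 4 °C. Flow cytometry read-out was MFI, mean ± SEM from two independent experiments.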

B16-F10 [3] = assay: Cytotoxicity against mouse B16F10 cells assessed as reduction in metabolic activity at 204.8 uM after 3 days by MTT assay; format: ADME, cell-based; conditions: b16-f10, 72 h
B16-F10 [4] = assay: Effect on total cell surface glycosylation in mouse B16F10 cells assessed as inhibition of biotinylated PHA-L lectin binding at 102.4 uM after 3 days by flow cytometry; format: cell-based; conditions: b16-f10, 72 h; in short: as §2
B16-F10 [5] = assay: Cytotoxicity against mouse B16F10 cells assessed as reduction in metabolic activity at <51.2 uM after 3 days by MTT assay; format: ADME, cell-based; conditions: b16-f10, 72 h
[6] = Inhibition of sialyltransferase in HEK293 cells assessed as decrease in lectin binding after 3 days by biotinylated MAL2 lectin and streptavidin-PE based flow cytometry; format: cell-based, Homo sapiens; in short: as §1
[7] = Inhibition of sialyltransferase in human THP1 cells assessed as decrease in lectin binding after 3 days by biotinylated MAL2 lectin and streptavidin-PE based flow cytometry; format: cell-based; in short: as §1
B16-F10 [8] = assay: Effect on total cell surface glycosylation in mouse B16F10 cells assessed as inhibition of biotinylated SJA-lectin binding at 102.4 uM after 3 days by flow cytometry; format: cell-based; conditions: b16-f10, 72 h; in short: as §2
[9] = Inhibition of sialyltransferase in mouse 9464D cells assessed as decrease in lectin binding after 3 days by biotinylated MAL2 lectin and streptavidin-PE based flow cytometry; format: cell-based; in short: as §1
B16-F10 [10] = assay: Relative inhibitory potency, ratio of SiaFAc to compound EC50 for inhibition of sialyltransferase in mouse B16-F10 cells; format: cell-based
B16-F10 [11] = assay: Effect on total cell surface glycosylation in mouse B16F10 cells assessed as inhibition of biotinylated GSL1-lectin binding at 102.4 uM after 3 days by flow cytometry; format: cell-based; conditions: b16-f10, 72 h; in short: as §2
B16-F10 [12] = assay: Effect on total cell surface glycosylation in mouse B16F10 cells assessed as inhibition of biotinylated PSA-lectin binding at 102.4 uM after 3 days by flow cytometry; format: cell-based; conditions: b16-f10, 72 h; in short: as §2
B16-F10 [13] = assay: Effect on total cell surface glycosylation in mouse B16F10 cells assessed as inhibition of biotinylated PNA lectin binding at 102.4 uM after 3 days by flow cytometry; format: cell-based; conditions: b16-f10, 72 h; in short: as §2
B16-F10 [14] = assay: Effect on total cell surface glycosylation in mouse B16F10 cells assessed as inhibition of biotinylated LCA-lectin binding at 102.4 uM after 3 days by flow cytometry; format: cell-based; conditions: b16-f10, 72 h; in short: as §2
B16-F10 [15] = assay: Inhibition of sialyltransferase in mouse B16-F10 cells assessed as recovery time for sialylation at 51.2 uM pretreated for 3 days followed by washing and re-seeding and measured after 6 days by biotinylated MAL2 lectin-based flow cytometry; format: cell-based
In short: (§3)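 B16-F10 cells were pretreated 3 days with 25.6 or 51.2 µM compound or DMSO, washed, reseeded, and sampled daily for 6 days. They were stained with biotinylated MALII (5 µg/ml, 45-60 min, 4 °C) plus streptavidin-PE. Flow cytometry MFI was normalized to control as % lectin binding.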

[16] = Inhibition of sialyltransferase in human HeLa cells assessed as decrease in lectin binding after 3 days by biotinylated MAL2 lectin and streptavidin-PE based flow cytometry; format: cell-based; in short: as §1
B16-F10 [17] = assay: Inhibition of sialyltransferase in mouse B16-F10 cells assessed as recovery time for sialylation at 25.6 uM pretreated for 3 days followed by washing and re-seeding and measured after 6 days by biotinylated MAL2 lectin-based flow cytometry; format: cell-based; in short: as §3
B16-F10 [18] = assay: Effect on total cell surface glycosylation in mouse B16F10 cells assessed as inhibition of biotinylated WGA-lectin binding at 102.4 uM after 3 days by flow cytometry; format: cell-based; conditions: b16-f10, 72 h; in short: as §2
[19] = Inhibition of sialyltransferase in mouse B16F10 cells assessed as decrease in lectin binding after 3 days by biotinylated MAL2 lectin and streptavidin-PE based flow cytometry; format: cell-based; in short: as §1

Compound | pEC50 [1] | pEC50 [6] | pEC50 [7] | pEC50 [9] | pEC50 [16] | pEC50 [19] | Activity (B16-F10 [2]) | Activity (B16-F10 [3]) | Activity (B16-F10 [4]) | Activity (B16-F10 [5]) | Activity (B16-F10 [8]) | Ratio EC50 (B16-F10 [10]) | Activity (B16-F10 [11]) | Activity (B16-F10 [12]) | Activity (B16-F10 [13]) | Activity (B16-F10 [14]) | TIME (B16-F10 [15]) | sialylation recovery time (B16-F10 [17]) | Activity (B16-F10 [18])
C=CCOC(=O)N[C@H]1[C@H]([C@H](OC(C)=O)[C@@H](COC(C)=O)OC(C)=O)OC(OC(C)=O)(C(=O)OC)[C@H](F)[C@@H]1OC(C)=O (some centres not stated) | 4.40 | 5.74 | 6.39 | 5.16 | 5.75 | 5.86 | Non-Toxic | Non-Toxic | Non-Toxic | Non-Toxic | Non-Toxic | 19 | Non-Toxic | Non-Toxic | Non-Toxic | Non-Toxic | 120 to 144 h | Active | Non-Toxic
COC(=O)C1(OC(C)=O)O[C@@H]([C@H](OC(C)=O)[C@@H](COC(C)=O)OC(C)=O)[C@H](NC(=O)OCC(C)C)[C@@H](OC(C)=O)[C@H]1F (some centres not stated) | 4.29 | 4.94 | 6.30 | 4.61 | 5.29 | 5.48 | Non-Toxic | Non-Toxic | Non-Toxic | Non-Toxic | Non-Toxic | 8 | Non-Toxic | Non-Toxic | Non-Toxic | Non-Toxic | 120 to 144 h | Active | Non-Toxic
COC(=O)C1(OC(C)=O)O[C@@H]([C@H](OC(C)=O)[C@@H](COC(C)=O)OC(C)=O)[C@H](NC(=O)OCc2ccccc2)[C@@H](OC(C)=O)[C@H]1F (some centres not stated) | – | – | – | – | – | 4.84 | – | – | – | – | – | 2 | – | – | – | – | – | – | –
COC(=O)C1(OC(C)=O)O[C@@H]([C@H](OC(C)=O)[C@@H](COC(C)=O)OC(C)=O)[C@H](NC(=O)OCC(Cl)(Cl)Cl)[C@@H](OC(C)=O)[C@H]1F (some centres not stated) | – | – | – | – | – | 5.42 | – | – | – | – | – | 7 | – | – | – | – | – | – | –
COC(=O)C1(OC(C)=O)O[C@@H]([C@H](OC(C)=O)[C@@H](COC(C)=O)OC(C)=O)[C@H](NC(=O)OC(C)(C)C)[C@@H](OC(C)=O)[C@H]1F (some centres not stated) | 4.26 | 4.98 | 5.89 | 4.44 | 4.89 | 5.46 | Non-Toxic | Non-Toxic | Non-Toxic | Non-Toxic | Non-Toxic | 8 | Non-Toxic | Non-Toxic | Non-Toxic | Non-Toxic | 120 to 144 h | Active | Non-Toxic
COC(=O)C1(OC(C)=O)O[C@@H]([C@H](OC(C)=O)[C@@H](COC(C)=O)OC(C)=O)[C@H](NC(=O)CCl)[C@@H](OC(C)=O)[C@H]1F (some centres not stated) | – | – | – | – | – | 4.75 | – | – | – | – | – | 1 | – | – | – | – | 48 to 72 h | – | –
COC(=O)C1(OC(C)=O)O[C@@H]([C@H](OC(C)=O)[C@@H](COC(C)=O)OC(C)=O)[C@H](NC(=O)C(F)(F)F)[C@@H](OC(C)=O)[C@H]1F (some centres not stated) | < 3.99 | 4.37 | 5.48 | 4.33 | 4.59 | 4.84 | Non-Toxic | Non-Toxic | Non-Toxic | Non-Toxic | Non-Toxic | 2 | Non-Toxic | Non-Toxic | Non-Toxic | Non-Toxic | 48 to 72 h | Active | Non-Toxic
COC(=O)C1(OC(C)=O)O[C@@H]([C@H](OC(C)=O)[C@@H](COC(C)=O)OC(C)=O)[C@H](NC(=O)CN=[N+]=[N-])[C@@H](OC(C)=O)[C@H]1F (some centres not stated) | < 3.99 | 4.34 | 4.96 | < 3.99 | 4.09 | 4.70 | Non-Toxic | Non-Toxic | Non-Toxic | Non-Toxic | Non-Toxic | 1 | Non-Toxic | Non-Toxic | Non-Toxic | Non-Toxic | 48 to 72 h | Active | Non-Toxic
COC(=O)C1(OC(C)=O)O[C@@H]([C@H](OC(C)=O)[C@@H](COC(C)=O)OC(C)=O)[C@H](NC(=O)COC(C)=O)[C@@H](OC(C)=O)[C@H]1F (some centres not stated) | < 3.99 | 4.27 | 5.37 | < 3.99 | 4.78 | 5.30 | Non-Toxic | Non-Toxic | Non-Toxic | Non-Toxic | Non-Toxic | 5 | Non-Toxic | Non-Toxic | Non-Toxic | Non-Toxic | 48 to 72 h | Active | Non-Toxic

Continued, in another order:

pEC50 [1] | pEC50 [6] | pEC50 [7] | pEC50 [9] | pEC50 [16] | pEC50 [19] | Compound | Activity (B16-F10 [2]) | Activity (B16-F10 [3]) | Activity (B16-F10 [4]) | Activity (B16-F10 [5]) | Activity (B16-F10 [8]) | Ratio EC50 (B16-F10 [10]) | Activity (B16-F10 [11]) | Activity (B16-F10 [12]) | Activity (B16-F10 [13]) | Activity (B16-F10 [14]) | TIME (B16-F10 [15]) | sialylation recovery time (B16-F10 [17]) | Activity (B16-F10 [18])
≤ 4.30 | – | – | – | – | 4.59 | COCCOC(=O)N[C@H]1[C@H]([C@H](OC(C)=O)[C@@H](COC(C)=O)OC(C)=O)OC(OC(C)=O)(C(=O)OC)[C@H](F)[C@@H]1OC(C)=O (some centres not stated) | – | – | – | – | – | 1 | – | – | – | – | – | – | –
– | – | – | – | – | 5.13 | CCCCOC(=O)N[C@H]1[C@H]([C@H](OC(C)=O)[C@@H](COC(C)=O)OC(C)=O)OC(OC(C)=O)(C(=O)OC)[C@H](F)[C@@H]1OC(C)=O (some centres not stated) | – | – | – | – | – | 4 | – | – | – | – | – | – | –
4.23 | 5.48 | 5.70 | 4.74 | 5.20 | 5.31 | COC(=O)N[C@H]1[C@H]([C@H](OC(C)=O)[C@@H](COC(C)=O)OC(C)=O)OC(OC(C)=O)(C(=O)OC)[C@H](F)[C@@H]1OC(C)=O (some centres not stated) | Non-Toxic | Non-Toxic | Non-Toxic | Non-Toxic | Non-Toxic | 5 | Non-Toxic | Non-Toxic | Non-Toxic | Non-Toxic | 120 to 144 h | Active | Non-Toxic
– | – | – | – | – | 5.90 | COC(=O)C1(OC(C)=O)O[C@@H]([C@H](OC(C)=O)[C@@H](COC(C)=O)OC(C)=O)[C@H](NC(=O)OCCF)[C@@H](OC(C)=O)[C@H]1F (some centres not stated) | – | – | – | – | – | 21 | – | – | – | – | – | – | –
